Measurements as given in ChEMBL document CHEMBL3244142, “Antifungal properties of 2-bromo-3-fluorosuccinic acid esters and related compounds” (1977).
≈ marks a conversion by molar mass, not a printed value. Where a name gives a salt, the structure may show the parent alone. Calls of active or inactive are those of the source. The rule behind the calls is not given here.

How the values were obtained:
[1] = tested on: Trichophyton mentagrophytes; assay: Antifungal activity against Trichophyton mentagrophytes ATCC 9129 at pH 5.6 after 5 days in absence of 10% beef serum; format: functional; settings: Trichophyton mentagrophytes, ATCC 9129, 120 h; read-out: MIC
Summary of the method: (§1)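 Agar-dilution MIC in Sabouraud dextrose agar at pH 5.6 or 7.0, with or without 10% beef serum. Plates were incubated at 28 °C for 5 days. MIC is the lowest concentration (µg/mL) giving 100% inhibition. Steps were 1 µg/mL up to 10, 2 µg/mL from 10–20, and 10 µg/mL from 20–100; 100 µg/mL was the top level, and no inhibition there is scored as >100.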

Mucor mucedo [2] = assay: Antifungal activity against Mucor mucedo ATCC 7941 at <100 ug/ml at pH 5.6 after 20 h in absence of 10% beef serum
Candida albicans [3] = assay: Antifungal activity against Candida albicans ATCC 10231 at <100 ug/ml at pH 5.6 after 20 h in absence of 10% beef serum
Aspergillus niger [4] = assay: Antifungal activity against Aspergillus niger ATCC 1004 at <100 ug/ml at pH 5.6 after 5 days in presence of 10% beef serum; format: functional, organism-based; summary of the method: as §1
[5] = tested on: Trichophyton mentagrophytes; assay: Antifungal activity against Trichophyton mentagrophytes ATCC 9129 at pH 7 after 5 days in absence of 10% beef serum; format: functional; settings: Trichophyton mentagrophytes, ATCC 9129, 120 h; read-out: MIC; summary of the method: as §1
[6] = tested on: Trichophyton mentagrophytes; assay: Antifungal activity against Trichophyton mentagrophytes ATCC 9129 at <100 ug/ml at pH 5.6 after 5 days in presence of 10% beef serum; format: functional, organism-based; summary of the method: as §1
Aspergillus niger [7] = assay: Antifungal activity against Aspergillus niger ATCC 1004 at <100 ug/ml at pH 7 after 5 days in absence of 10% beef serum; format: functional, organism-based; summary of the method: as §1
Mucor mucedo [8] = assay: Antifungal activity against Mucor mucedo ATCC 7941 at <100 ug/ml at pH 5.6 after 20 h in presence of 10% beef serum
Aspergillus niger [9] = assay: Antifungal activity against Aspergillus niger ATCC 1004 at <100 ug/ml at pH 5.6 after 5 days in absence of 10% beef serum; format: functional, organism-based; summary of the method: as §1
Mucor mucedo [10] = assay: Antifungal activity against Mucor mucedo ATCC 7941 at <100 ug/ml at pH 7 after 20 h in absence of 10% beef serum
Candida albicans [11] = assay: Antifungal activity against Candida albicans ATCC 10231 at <100 ug/ml at pH 5.6 after 20 h in presence of 10% beef serum
Mucor mucedo [12] = assay: Antifungal activity against Mucor mucedo ATCC 7941 at <100 ug/ml at pH 7 after 20 h in presence of 10% beef serum
Aspergillus niger [13] = assay: Antifungal activity against Aspergillus niger ATCC 1004 at <100 ug/ml at pH 7 after 5 days in presence of 10% beef serum; format: functional, organism-based; summary of the method: as §1
[14] = tested on: Trichophyton mentagrophytes; assay: Antifungal activity against Trichophyton mentagrophytes ATCC 9129 at <100 ug/ml at pH 7 after 5 days in presence of 10% beef serum; format: functional, organism-based; summary of the method: as §1
Candida albicans [15] = assay: Antifungal activity against Candida albicans ATCC 10231 at <100 ug/ml at pH 7 after 20 h in absence of 10% beef serum
Candida albicans [16] = assay: Antifungal activity against Candida albicans ATCC 10231 at <100 ug/ml at pH 7 after 20 h in presence of 10% beef serum
[17] = tested on: Trichophyton mentagrophytes; assay: Antifungal activity against Trichophyton mentagrophytes ATCC 9129 at pH 5.6 after 5 days in presence of 10% beef serum; format: functional; settings: Trichophyton mentagrophytes, ATCC 9129, 120 h; read-out: MIC; summary of the method: as §1
Mucor mucedo [18] = assay: Antifungal activity against Mucor mucedo ATCC 7941 at pH 5.6 after 20 h in absence of 10% beef serum; settings: ATCC 7941, 20 h
Mucor mucedo [19] = assay: Antifungal activity against Mucor mucedo ATCC 7941 at pH 7 after 20 h in absence of 10% beef serum; settings: ATCC 7941, 20 h
Mucor mucedo [20] = assay: Antifungal activity against Mucor mucedo ATCC 7941 at pH 5.6 after 20 h in presence of 10% beef serum; settings: ATCC 7941, 20 h
Candida albicans [21] = assay: Antifungal activity against Candida albicans ATCC 10231 at pH 7 after 20 h in absence of 10% beef serum; settings: ATCC 10231, 20 h
Candida albicans [22] = assay: Antifungal activity against Candida albicans ATCC 10231 at pH 5.6 after 20 h in absence of 10% beef serum; settings: ATCC 10231, 20 h
Mucor mucedo [23] = assay: Antifungal activity against Mucor mucedo ATCC 7941 at pH 7 after 20 h in presence of 10% beef serum; settings: ATCC 7941, 20 h
Candida albicans [24] = assay: Antifungal activity against Candida albicans ATCC 10231 at pH 5.6 after 20 h in presence of 10% beef serum; settings: ATCC 10231, 20 h
[25] = tested on: Trichophyton mentagrophytes; assay: Antifungal activity against Trichophyton mentagrophytes ATCC 9129 at pH 7 after 5 days in presence of 10% beef serum; format: functional; settings: Trichophyton mentagrophytes, ATCC 9129, 120 h; read-out: MIC; summary of the method: as §1
Candida albicans [26] = assay: Antifungal activity against Candida albicans ATCC 10231 at pH 7 after 20 h in presence of 10% beef serum; settings: ATCC 10231, 20 h
Aspergillus niger [27] = assay: Antifungal activity against Aspergillus niger ATCC 1004 at pH 5.6 after 5 days in absence of 10% beef serum; format: functional; settings: Aspergillus niger, ATCC 1004, 120 h; read-out: MIC; summary of the method: as §1
Aspergillus niger [28] = assay: Antifungal activity against Aspergillus niger ATCC 1004 at pH 7 after 5 days in absence of 10% beef serum; format: functional; settings: Aspergillus niger, ATCC 1004, 120 h; read-out: MIC; summary of the method: as §1
Aspergillus niger [29] = assay: Antifungal activity against Aspergillus niger ATCC 1004 at pH 5.6 after 5 days in presence of 10% beef serum; format: functional; settings: Aspergillus niger, ATCC 1004, 120 h; read-out: MIC; summary of the method: as §1

Compound	MIC [1] [µg/mL]	inhibition (Aspergillus niger [4])	MIC [5] [µg/mL]	inhibition (Aspergillus niger [7])	inhibition (Aspergillus niger [9])	inhibition (Candida albicans [11])	inhibition (Mucor mucedo [12])	inhibition (Aspergillus niger [13])	inhibition [14]	inhibition (Candida albicans [16])	MIC [17] [µg/mL]	MIC (Mucor mucedo [18]) [µg/mL]	MIC (Mucor mucedo [19]) [µg/mL]	MIC (Mucor mucedo [20]) [µg/mL]	MIC (Candida albicans [21]) [µg/mL]	MIC (Candida albicans [22]) [µg/mL]	MIC (Mucor mucedo [23]) [µg/mL]	MIC (Candida albicans [24]) [µg/mL]	MIC [25] [µg/mL]	MIC (Candida albicans [26]) [µg/mL]	also measured
CCCCCOC(=O)/C=C/C(=O)OCCCCC	16 (≈ 62.4 µM)	inactive	50 (≈ 195 µM)	inactive	inactive	inactive	inactive	inactive	inactive	inactive	–	–	–	–	–	–	–	–	–	–	inhibition (Mucor mucedo [2]): inactive; inhibition (Candida albicans [3]): inactive; inhibition [6]: inactive; inhibition (Mucor mucedo [8]): inactive; inhibition (Mucor mucedo [10]): inactive; inhibition (Candida albicans [15]): inactive
CCCCCOC(=O)[C@@H](F)[C@@H](Br)C(=O)OCCCCC (relative stereo)	3 (≈ 8.44 µM)	inactive	14 (≈ 39.4 µM)	inactive	inactive	inactive	inactive	inactive	inactive	inactive	–	–	–	–	–	–	–	–	–	–	inhibition (Mucor mucedo [2]): inactive; inhibition (Candida albicans [3]): inactive; inhibition [6]: inactive; inhibition (Mucor mucedo [8]): inactive; inhibition (Mucor mucedo [10]): inactive; inhibition (Candida albicans [15]): inactive
COC(=O)/C=C(/F)C(=O)OC	6 (≈ 37 µM)	inactive	50 (≈ 308 µM)	inactive	inactive	inactive	inactive	inactive	inactive	inactive	8	14 (≈ 86.4 µM)	40 (≈ 247 µM)	20	–	–	–	–	–	–	inhibition (Candida albicans [3]): inactive; inhibition (Candida albicans [15]): inactive
CCOC(=O)/C=C/C(=O)OCC	7 (≈ 40.7 µM)	inactive	18 (≈ 105 µM)	inactive	inactive	–	–	inactive	–	inactive	20	40 (≈ 232 µM)	50 (≈ 290 µM)	50	90 (≈ 523 µM)	60 (≈ 348 µM)	50	70	50	–	–
COC(=O)/C=C(\F)C(=O)OC	< 1	–	8 (≈ 49.3 µM)	–	–	–	–	inactive	–	–	4	< 1	4 (≈ 24.7 µM)	2	20 (≈ 123 µM)	4 (≈ 24.7 µM)	6	6	40	40	MIC (Aspergillus niger [27]): 20 µg/mL (≈ 123 µM); MIC (Aspergillus niger [28]): 60 µg/mL (≈ 370 µM); MIC (Aspergillus niger [29]): 50 µg/mL
COC(=O)/C=C/C(=O)OC [DIMETHYL FUMARATE]	8	inactive	20	inactive	inactive	–	–	inactive	–	–	16	18	40	30	90	60	50	60	30	90	–
COC(=O)/C=C(/Br)C(=O)OC	4 (≈ 17.9 µM)	inactive	7 (≈ 31.4 µM)	inactive	inactive	–	–	inactive	–	–	5	10 (≈ 44.8 µM)	40 (≈ 179 µM)	40	90 (≈ 404 µM)	90 (≈ 404 µM)	40	80	14	90	–
CCCOC(=O)[C@H](F)[C@@H](Br)C(=O)OCCC (relative stereo)	< 1	–	2 (≈ 6.69 µM)	–	–	–	–	inactive	–	–	12	–	5 (≈ 16.7 µM)	18	4 (≈ 13.4 µM)	3 (≈ 10 µM)	20	16	16	16	MIC (Aspergillus niger [27]): 30 µg/mL (≈ 100 µM); MIC (Aspergillus niger [28]): 40 µg/mL (≈ 134 µM); MIC (Aspergillus niger [29]): 40 µg/mL
CCCOC(=O)/C=C/C(=O)OCCC	6 (≈ 30 µM)	inactive	30 (≈ 150 µM)	inactive	inactive	inactive	inactive	inactive	inactive	inactive	50	60 (≈ 300 µM)	70 (≈ 350 µM)	–	70 (≈ 350 µM)	70 (≈ 350 µM)	–	–	–	–	inhibition (Mucor mucedo [8]): inactive
